Results on 24 compounds are retold here after ChEMBL document CHEMBL1156916, “New fluorinated 1,2,4-benzothiadiazine 1,1-dioxides: discovery of an orally active cognitive enhancer acting through potentiation of the 2-amino-3-(3-hydroxy-5-methylisoxazol-4-yl)propionic acid receptors” (J Med Chem, 2010).

The source made the active and inactive calls. The rule behind the calls is not given here.

In data set [1] the test system is Hippocampus. In words: Increase in AMPA-mediated postsynaptic response recorded in rat hippocampus CA1 region assessed as increase in excitatory postsynaptic field potential area. It is filed as functional, tissue-based. The gist of the method: (§1)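 Rat hippocampal slices, Schaffer collateral stimulation with EPSfPs recorded in CA1; perfusion medium contains 1.2 mM Mg2+. Compound bath-applied for 10 min at successively increasing concentrations, with washout to recovery. Amplitude, area and half-width averaged over five pulses and normalized to five pre-drug responses (100%). Compared with vehicle by two-way ANOVA plus Dunnett.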

The test system of data set [2] is Hippocampus. In words: Increase in AMPA-mediated postsynaptic response recorded in rat hippocampus CA1 region assessed as increase in excitatory postsynaptic field potential amplituted at 50 uM. It is filed as functional. The gist of the method: as §1
The test system of data set [3] is Hippocampus. In words: Increase in AMPA-mediated postsynaptic response recorded in rat hippocampus CA1 region assessed as increase in excitatory postsynaptic field potential area at 50 uM. The class given is functional. The gist of the method:
as §1

Data set [4] has as its system Liver microsomes. Put plainly: Metabolic stability in rat liver microsomes assessed as metabolite degradation after 30 mins at 37 degC by HPLC. The settings on record: 0.5 h. It is filed as ADME, Microsome. Put shortly:
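Phenobarbital-induced rat liver microsomes at 1 mg/mL protein with 200 μM substrate (methanol <1%), 37 °C, NADPH-generating system in pH 7.4 phosphate buffer. Incubated 30 min; T0 samples quenched with organic solvent. Metabolites resolved by RP-HPLC with ESI-MS/MS and identified against synthetic standards.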
In general terms: Microsomes from liver hold many membrane-bound enzymes, among them those of drug oxidation.

Data set [5] deals with Rattus norvegicus. Put plainly: Increase in memory in Wistar rat at 0.03 to 1 mg/kg, po treated 60 mins before test session by object recognition test. The class given is functional, organism-based. The gist of the method: (§2)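 Male Wistar rats (220-330 g), three sessions: 2 min habituation, acquisition with two identical objects, then 3 min recognition with one object replaced by a novel one. Oral compound or vehicle given 1 h before each session. Discrimination index is novel minus familiar exploration time; n = 9-10 per dose; ANOVA plus Dunnett.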

In data set [6] the test system is Mus musculus. Put plainly: Toxicity in mouse assessed as hypothermia at 30 mg/kg, po after 1.5 hrs. The settings on record: in vivo.
The subject of data set [7] is Rattus norvegicus. In words: Increase in duration of long term potentiation in dentate gyrus of anesthetized Wistar rat hippocampus at 10 mg/kg, ip measured for 3 hrs. It is filed as functional, organism-based. Set-up: dose 10 mg/kg. The gist of the method: (§3)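 Male Wistar rats (300-400 g) anaesthetized with chloral hydrate 400 mg/kg ip; body temperature held at 36.6-37 °C. Perforant path stimulated, dentate gyrus recorded. After a 60 min baseline, compound or vehicle given ip; tetanus 60 min later (four 400 Hz bursts). Recorded for 3 h; EPSfP amplitude normalized to baseline; two-way ANOVA plus Dunnett.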

In data set [8] the test system is Rattus norvegicus. Put plainly: Increase in memory in po dosed Wistar rat by object recognition test. The class given is functional, organism-based. The gist of the method: as §2
The subject of data set [9] is Mus musculus. Put plainly: Toxicity in mouse at 30 mg/kg, ip. As to conditions: in vivo.
The subject of data set [10] is Hippocampus. Put plainly: Increase in AMPA-mediated postsynaptic response recorded in rat hippocampus CA1 region assessed as increase in excitatory postsynaptic field potential half width at 50 uM. It is filed as functional. Put shortly:
as §1

Data set [11] concerns Oocyte. Put plainly: Induction of amplitude current in Xenopus laevis oocytes assessed as 2 fold increase in AMPA-induced current by voltage clamp method. The class given is functional. Put shortly: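 Xenopus oocytes injected with poly(A+) mRNA from cortex of 15-day-old male Wistar rats, expressed 3 days at 18 °C. Two-electrode voltage clamp at -60 mV; 10 μM (S)-AMPA applied 30 s every 5 min. Compound given at increasing concentrations 45 s before, during and after AMPA; peak current compared with the same oocyte's control. EC2X is the 2-fold increase; n ≥ 3, mean ± SEM.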

A short description of data set [12]: Dissociation constant, pKa of the compound. It is filed as physicochemical.
Data set [13] concerns Rattus norvegicus. Put plainly: Increase in long term potentiation-evoked EPSfP amplitude in dentate gyrus of anesthetized Wistar rat hippocampus at 3 mg/kg, ip measured for 3 hrs. The class given is functional, organism-based. Set-up: dose 3 mg/kg. The gist of the method: as §3
Data set [14] concerns Mus musculus. In words: Toxicity in mouse at 10 to 30 mg/kg, ip by Irwin's test. It is filed as organism-based. As to conditions: in vivo. Set-up: dose 10-30 mg/kg, route intraperitoneal.

As for `O=S1(=O)NCN(CCF)c2ccc(Cl)cc21`, the Activity result is “Dose-dependent effect” in data set [1]; 23% in [2]; 66% in data set [3]; “Toxic” in data set [6]; “Non-toxic” in [9]; 47% in [10]. The Stability entry in data set [4] is “Unstable”. The result in [5], in data set [7], in data set [8] and in data set [13] was Active. The EC in data set [11] is 6.7 µM. For the same compound, the pKa in data set [12] worked out at 9.35.

Regarding `O=[N+]([O-])c1ccc2c(c1)S(=O)(=O)NCN2CC(F)(F)F`, the EC in data set [11] came to 55 µM.

In the case of `O=S1(=O)NCN(CCO)c2ccc(Cl)cc21`, the EC in data set [11] was determined as 54 µM. Turning to `CCN1CNS(=O)(=O)c2cc(OC)ccc21`, the EC in data set [11] was found to be 68 µM.

With `O=S1(=O)NCN(CCF)c2ccc(I)cc21`, the EC in [11] turned out to be 120 µM. For `CCN1CNS(=O)(=O)c2cc(C(F)(F)F)ccc21`, in [11], the EC is over 300 µM. For `Cc1ccc2c(c1)S(=O)(=O)NCN2CCF`, the EC in [11] stood at 47.5 µM.

In the case of `CCN1CNS(=O)(=O)c2cc(Br)ccc21`, the EC in [11] is 29 µM.

`O=S1(=O)NCN(CCF)c2ccc(F)cc21`: the EC in [11] turned out to be 3.6 µM. Turning to `O=S1(=O)N=CN(CCF)c2ccc(Cl)cc21`, the Activity result in data set [14] is given as “Non-toxic”.

For the compound `CCN1CNS(=O)(=O)c2cc(C)ccc21`, the EC in data set [11] is 25 µM.

Regarding `CCN1CNS(=O)(=O)c2cc(Cl)cnc21`, the EC in data set [11] was found to be 28.3 µM. Take `O=S1(=O)NCN(CC(F)(F)F)c2ccc(Cl)cc21`: the outcome in data set [8] was inactive. The Activity result in [9] was “Non-toxic”. Besides, the EC in data set [11] amounted to 19 µM. This compound returned a pKa in data set [12] of 9.01.

On to `O=S1(=O)N=CNc2ccc(Cl)cc21`, for which the Activity result in data set [14] was “Non-toxic”.

Regarding `O=S1(=O)NCN(CCF)c2ccc(C(F)(F)F)cc21`, the EC in data set [11] was over 300 µM. With `COc1ccc2c(c1)S(=O)(=O)NCN2CCF`, in data set [11], the EC came to 71 µM. In the case of `O=[N+]([O-])c1ccc2c(c1)S(=O)(=O)NCN2CCF`, the EC in data set [11] amounted to 27 µM. The compound also showed a pKa in data set [12] of 8.45.

As for `CCN1CNS(=O)(=O)c2cc([N+](=O)[O-])ccc21`, the EC in [11] was 16 µM. For the compound `CCN1CNS(=O)(=O)c2cc(Cl)ccc21`, in [4], the Stability entry is on record as “Unstable”. For the same compound, in data set [12], the pKa is 9.33.

`CCN1CNS(=O)(=O)c2cc(I)ccc21`: in data set [11], the EC is 95 µM. As to `O=S1(=O)N[C@H]2CCCN2c2ccccc21`, in data set [11], the EC is 25 µM. Same read-out and setting: the value for `O=S1(=O)NCN(CC(F)F)c2ccc(Cl)cc21` was 13.5 µM; that for `O=S1(=O)NCN(CCF)c2ccc(Br)cc21` was 17 µM; that for `NS(=O)(=O)c1cc2c(cc1Cl)NC(C1CC3C=CC1C3)NS2(=O)=O` (stereo unspecified) [CYCLOTHIAZIDE] was 1.7 µM.

The term pKa denotes the pH at which an ionisable group is half protonated. A higher pKa goes with a weaker acid or stronger base.
